From ChEMBL document CHEMBL5058577, “EUbOPEN Chemogenomics Library 2 (Multiplex)” (2022)

Test system: HEK-293T
Assay: Multiplex assay against HEK293T
Format: toxicity, cell-based
Conditions: human
How it was run: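 On a CQ1 microscope at 37°C and 5% CO2, live cells were imaged after compound addition. They had been stained at seeding with Hoechst33342, BioTracker Green Microtubule Cytoskeleton Dye, MitoTracker Red and Annexin V Alexa Fluor 680. CellPathfinder machine-learning gating assigned cells to Hoechst high-intensity objects or normal cells, normal cells to healthy, pyknosed or fragmented nuclei, and pyknosed cells to mitotic or apoptotic. Tubulin, mitochondrial-mass and membrane-permeability phenotypes are per cents of healthy-nucleus cells.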

[1] = 12 h, 1 µM, compound concentration 1 uM, replicate 1
[2] = 12 h, 1 µM, compound concentration 1 uM, replicate 2
[3] = 12 h, 10 µM, compound concentration 10 uM, replicate 1
[4] = 12 h, 10 µM, compound concentration 10 uM, replicate 2
[5] = 24 h, 1 µM, compound concentration 1 uM, replicate 1
[6] = 24 h, 1 µM, compound concentration 1 uM, replicate 2
[7] = 24 h, 10 µM, compound concentration 10 uM, replicate 1
[8] = 24 h, 10 µM, compound concentration 10 uM, replicate 2
[9] = 48 h, 1 µM, compound concentration 1 uM, replicate 1
[10] = 48 h, 1 µM, compound concentration 1 uM, replicate 2
[11] = 48 h, 10 µM, compound concentration 10 uM, replicate 1
[12] = 48 h, 10 µM, compound concentration 10 uM, replicate 2

## c1cc(OCCCN2CCCCC2)ccc1CN1CCCCC1 [JNJ-5207852]
[1]
  Population Apoptotic (%): 36%
  Population Fragmented Nuclei (%): 6%
  Population Healthy Nuclei (%): 84%
  Population Hoechst High Intensity Objects (%): 5%
  Population Membrane Permeable-Phenotype (%): 0%
  Population Mitochondria Different-Phenotype (%): 36%
  Population Mitotic Cells (%): 63%
  Population Normal (%): 94%
  Population Pyknosed Nuclei (%): 8%
  Population Tubulin-Different-Phenotype (%): 21%
  Total Cell Count: 577
[2]
  Population Apoptotic (%): 47%
  Population Fragmented Nuclei (%): 10%
  Population Healthy Nuclei (%): 75%
  Population Mitochondria Different-Phenotype (%): 53%
  Population Mitotic Cells (%): 52%
  Population Pyknosed Nuclei (%): 13%
  Population Tubulin-Different-Phenotype (%): 17%
  Total Cell Count: 310
[3]
  Population Apoptotic (%): 40%
  Population Fragmented Nuclei (%): 7%
  Population Healthy Nuclei (%): 75%
  Population Hoechst High Intensity Objects (%): 7%
  Population Membrane Permeable-Phenotype (%): 0%
  Population Mitochondria Different-Phenotype (%): 63%
  Population Mitotic Cells (%): 59%
  Population Normal (%): 92%
  Population Pyknosed Nuclei (%): 17%
  Population Tubulin-Different-Phenotype (%): 52%
  Total Cell Count: 328
[4]
  Population Apoptotic (%): 66%
  Population Healthy Nuclei (%): 67%
  Population Hoechst High Intensity Objects (%): 11%
  Population Membrane Permeable-Phenotype (%): 1%
  Population Mitochondria Different-Phenotype (%): 69%
  Population Mitotic Cells (%): 33%
  Population Normal (%): 88%
  Population Pyknosed Nuclei (%): 24%
  Population Tubulin-Different-Phenotype (%): 41%
  Total Cell Count: 259
[5]
  Population Apoptotic (%): 25%
  Population Fragmented Nuclei (%): 6%
  Population Healthy Nuclei (%): 82%
  Population Hoechst High Intensity Objects (%): 5%
  Population Membrane Permeable-Phenotype (%): 1%
  Population Mitochondria Different-Phenotype (%): 20%
  Population Mitotic Cells (%): 74%
  Population Normal (%): 94%
  Population Pyknosed Nuclei (%): 11%
  Population Tubulin-Different-Phenotype (%): 15%
  Total Cell Count: 710
[6]
  Population Apoptotic (%): 41%
  Population Fragmented Nuclei (%): 11%
  Population Healthy Nuclei (%): 79%
  Population Hoechst High Intensity Objects (%): 3%
  Population Membrane Permeable-Phenotype (%): 0%
  Population Mitochondria Different-Phenotype (%): 30%
  Population Mitotic Cells (%): 58%
  Population Normal (%): 96%
  Population Pyknosed Nuclei (%): 9%
  Population Tubulin-Different-Phenotype (%): 12%
  Total Cell Count: 447
[7]
  Population Apoptotic (%): 47%
  Population Fragmented Nuclei (%): 9%
  Population Healthy Nuclei (%): 77%
  Population Hoechst High Intensity Objects (%): 6%
  Population Membrane Permeable-Phenotype (%): 1%
  Population Mitochondria Different-Phenotype (%): 47%
  Population Mitotic Cells (%): 52%
  Population Normal (%): 93%
  Population Pyknosed Nuclei (%): 13%
  Population Tubulin-Different-Phenotype (%): 44%
  Total Cell Count: 414
[8]
  Population Apoptotic (%): 65%
  Population Fragmented Nuclei (%): 8%
  Population Healthy Nuclei (%): 79%
  Population Hoechst High Intensity Objects (%): 5%
  Population Membrane Permeable-Phenotype (%): 2%
  Population Mitochondria Different-Phenotype (%): 50%
  Population Mitotic Cells (%): 34%
  Population Normal (%): 94%
  Population Pyknosed Nuclei (%): 11%
  Population Tubulin-Different-Phenotype (%): 35%
  Total Cell Count: 322
[9]
  Population Apoptotic (%): 17%
  Population Fragmented Nuclei (%): 14%
  Population Healthy Nuclei (%): 80%
  Population Hoechst High Intensity Objects (%): 2%
  Population Membrane Permeable-Phenotype (%): 1%
  Population Mitochondria Different-Phenotype (%): 12%
  Population Mitotic Cells (%): 82%
  Population Normal (%): 97%
  Population Pyknosed Nuclei (%): 5%
  Population Tubulin-Different-Phenotype (%): 11%
  Total Cell Count: 1128
[10]
  Population Apoptotic (%): 23%
  Population Fragmented Nuclei (%): 11%
  Population Healthy Nuclei (%): 83%
  Population Hoechst High Intensity Objects (%): 1%
  Population Mitochondria Different-Phenotype (%): 17%
  Population Mitotic Cells (%): 76%
  Population Normal (%): 98%
  Population Pyknosed Nuclei (%): 4%
  Population Tubulin-Different-Phenotype (%): 9%
  Total Cell Count: 746
[11]
  Population Apoptotic (%): 34%
  Population Fragmented Nuclei (%): 13%
  Population Healthy Nuclei (%): 77%
  Population Hoechst High Intensity Objects (%): 8%
  Population Membrane Permeable-Phenotype (%): 1%
  Population Mitochondria Different-Phenotype (%): 29%
  Population Mitotic Cells (%): 65%
  Population Normal (%): 91%
  Population Pyknosed Nuclei (%): 8%
  Population Tubulin-Different-Phenotype (%): 28%
  Total Cell Count: 619
[12]
  Population Apoptotic (%): 52%
  Population Healthy Nuclei (%): 75%
  Population Hoechst High Intensity Objects (%): 9%
  Population Mitochondria Different-Phenotype (%): 38%
  Population Mitotic Cells (%): 47%
  Population Normal (%): 90%
  Population Pyknosed Nuclei (%): 10%
  Population Tubulin-Different-Phenotype (%): 30%
  Total Cell Count: 424
